Results on 16 molecules are retold here after ChEMBL document CHEMBL1158400, “Synthesis of 2-styrylchromones as a novel class of antiproliferative agents targeting carcinoma cells” (Eur J Med Chem, 2009).

The subject of one assay is PC-3. Put plainly: Antiproliferative activity against human PC3 cells after 12 hrs by MTT assay. To be noted: PC-3, 12 h. Format: functional, cell-based. Summed up: (§1)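 MTT assay. Cells grown as monolayers in DMEM with 10% FBS, 2 mM glutamine and penicillin/streptomycin at 37 °C, 5% CO2. Seeded at 1×10^4 cells/well and held 12 h before serial compound dilutions were added. Final DMSO was under 1% (v/v). MTT (2 mg/ml) was present for the last 1.5 h; the formazan was dissolved in DMSO and read at 570 nm. IC50 interpolated from dose-response curves; mean ± sem of four to six experiments.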

In another assay the test system is A549. The experiment in a line: Antiproliferative activity against human A549 cells after 12 hrs by MTT assay. It counts as functional, cell-based. The conditions noted are these: A549, 12 h. A digest of the protocol:
as §1

A short description of assay [1]: Antiproliferative activity against human BT-483 cells after 12 hrs by MTT assay. Format: functional, cell-based. To be noted: BT-483, 12 h. Summed up: as §1
The subject of assay [2] is HeLa. Put plainly: Antiproliferative activity against human HeLa cells after 12 hrs by MTT assay. It counts as functional, cell-based. A digest of the protocol: as §1
Assay [3] in a line: Antiproliferative activity against human SKHep cells after 12 hrs by MTT assay. Format: functional, cell-based. A digest of the protocol: as §1
For assay [4], the system named is HeLa. The experiment in a line: Cell cycle arrest in human HeLa cells assessed as accumulation at G1 phase at 20 uM after 24 hrs using propidium iodide staining by FACS analysis. It counts as functional, cell-based.
Assay [5] concerns HeLa. The experiment in a line: Antiproliferative activity against human HeLa cells at 3 uM after 30 hrs by MTT assay. It counts as functional. Summed up:
(§2)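 HeLa cells at 10^4 cells/well were given the compound at 1.0, 3.0 or 10 μM, alongside an untreated control and a 0.1% DMSO control. Proliferation was followed by MTT at several time points over a 30 h period.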

Assay [6] deals with HeLa. The experiment in a line: Antiproliferative activity against human HeLa cells assessed as DNA fragmentation at 10 uM after 24 hrs using […] DAPI staining by fluorescence microscopy. Format: functional, cell-based. Summed up:
(§3)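 HeLa cells grown on cover glasses were treated 24 h with 5 or 10 μM compound, with untreated and 0.5% DMSO controls. They were fixed in 4% paraformaldehyde, glycine-washed and permeabilized with 2% FBS/0.4% Triton X-100. Nuclei were stained with DAPI (0.1 μg/ml) for 5 min in the dark, and DNA fragmentation was examined by fluorescence microscopy.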

In assay [7] the test system is HeLa. Put plainly: Cell cycle arrest in human HeLa cells assessed as accumulation at sub-G1 phase after 24 hrs using propidium iodide staining by FACS analysis. Format: functional, cell-based. A digest of the protocol: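 HeLa cells were treated 24 h with compound at 5 or 20 μM, with a 0.5% DMSO control and untreated blank. Cells were harvested, rinsed in PBS and fixed in 80% ethanol at −20 °C. They were stained with propidium iodide and analysed by flow cytometry. The sub-diploid (apoptotic) population is expressed as a percentage of all cells.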

The subject of assay [8] is HeLa. Put plainly: Antiproliferative activity against human HeLa cells assessed as morphological changes at 20 uM after 24 hrs using DAPI staining by fluorescence microscopy. Format: functional, cell-based. A digest of the protocol: (§4)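 HeLa cells were exposed 24 h to 5, 10 or 20 μM compound, with untreated and DMSO controls. Morphology (cell rounding, detachment from substratum) was examined.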

The test system of assay [9] is HeLa. Put plainly: Antiproliferative activity against human HeLa cells assessed as morphological changes at 10 uM after 24 hrs using DAPI staining by fluorescence microscopy. It counts as functional, cell-based. Summed up:
as §4

Assay [10] relates to HeLa. Put plainly: Antiproliferative activity against human HeLa cells assessed as morphological changes at 5 uM after 24 hrs using DAPI staining by fluorescence microscopy. It counts as functional, cell-based. A digest of the protocol: as §4
In assay [11] the test system is HeLa. Put plainly: Antiproliferative activity against human HeLa cells assessed as DNA fragmentation at 5 uM after 24 hrs using […] DAPI staining by fluorescence microscopy. It counts as functional, cell-based. Summed up:
as §3

For assay [12], the system named is HeLa. The experiment in a line: Antiproliferative activity against human HeLa cells at 10 uM after 30 hrs by MTT assay. It counts as functional. Summed up:
as §2

SMILES strings stand for the structures. The source made the active and inactive calls. The rule behind the calls is not given here. A value given as a limit tells only on which side of the number the result lay.

For `COc1ccc(/C=C/c2cc(=O)c3c(OC)cc(OC)cc3o2)cc1`, the IC50 in the assay with PC-3 was more than 40 µM; in the assay on A549 it was more than 40 µM; in assay [1] (read-out: IC50), 29.6 µM; in assay [1] (read-out: pIC50 (converted)) it was 29.5 µM; in the assay on HeLa [2], 17.8 µM; in assay [3], more than 40 µM.

Regarding `COc1cc(OC)c2c(=O)cc(/C=C/c3ccc4c(c3)OCO4)oc2c1`, the IC50 in the assay with PC-3 is more than 40 µM; with A549, more than 40 µM; in [1] (read-out: IC50) it was 29.3 µM; in assay [1] (read-out: pIC50 (converted)) it was 29.5 µM; with HeLa [2], 16.4 µM; in assay [3], 23.7 µM.

Consider `COc1cc(OC)c2c(=O)cc(/C=C/c3ccncc3)oc2c1`, for which the IC50 with PC-3 was more than 40 µM; with A549, more than 40 µM; in assay [1] (read-out: IC50) it was 25.2 µM; in assay [1] (read-out: pIC50 (converted)) it was 25.1 µM; with HeLa [2], 18.8 µM; in assay [3], more than 40 µM.

As for `COc1ccc2oc(/C=C/c3ccc(OC(F)(F)F)cc3)cc(=O)c2c1`, the IC50 with PC-3 was more than 40 µM; in the assay with A549, more than 40 µM; in assay [1] (read-out: IC50), more than 40 µM; with HeLa [2] it was 9 µM; in assay [3], more than 40 µM.

For the molecule `COc1cc(OC)c2c(=O)cc(/C=C/c3ccc(Cl)cc3)oc2c1`, the IC50 in the assay with PC-3 was more than 40 µM; in the assay on A549, more than 40 µM; in [1] (read-out: IC50), 26.1 µM; in assay [1] (read-out: pIC50 (converted)), 26.3 µM; in the assay on HeLa [2], 14.2 µM; in [3], 26.9 µM.

For `COc1cc(OC)c2c(=O)cc(/C=C/c3ccccc3)oc2c1`, the outcome in the assay on HeLa [4] was Active. The IC50 in the assay on PC-3 was more than 40 µM; in the assay with A549 it was 21.5 µM; in assay [1] (read-out: IC50) it was more than 40 µM; in the assay with HeLa [2] it was 10.1 µM; in assay [3] it was 26 µM.

On to `COc1ccc2c(=O)cc(/C=C/c3ccc(OC(F)(F)F)cc3)oc2c1`, for which the IC50 in the assay with PC-3 was more than 40 µM; in the assay with A549, more than 40 µM; in [1] (read-out: IC50) it was 20.1 µM; in assay [1] (read-out: pIC50 (converted)) it was 20 µM; in the assay with HeLa [2], 9.9 µM; in assay [3], more than 40 µM.

For `COc1cc(OC)c2c(=O)cc(/C=C/c3ccc(OC(F)(F)F)cc3)oc2c1`, the IC50 in the assay with PC-3 is more than 40 µM; in the assay on A549, 24.2 µM; in assay [1] (read-out: IC50) it was 26.6 µM; in assay [1] (read-out: pIC50 (converted)), 26.3 µM; in the assay on HeLa [2], more than 40 µM; in [3], 12.5 µM.

Consider `COc1cc(OC)c2c(=O)cc(/C=C/c3ccc(C(F)(F)F)cc3)oc2c1`, for which, in the assay on HeLa [4], the outcome was Active. Moreover, the IC50 was more than 40 µM in the assay on PC-3; more than 40 µM with A549; more than 40 µM in [1] (read-out: IC50); 60.3 µM in [1] (read-out: pIC50 (converted)); 19 µM in the assay with HeLa [2]; 20.6 µM in assay [3].

`COc1cc(OC)c2c(=O)cc(/C=C/c3ccc([N+](=O)[O-])cc3)oc2c1`: the IC50 is more than 40 µM in the assay with PC-3; 19.7 µM with A549; 25.5 µM in assay [1] (read-out: IC50); 25.5 µM in assay [1] (read-out: pIC50 (converted)); 9.6 µM in the assay with HeLa [2]; 22 µM in assay [3].

Consider `COc1cc(/C=C/c2cc(=O)c3c(OC)cc(OC)cc3o2)cc(OC)c1`, for which the IC50 with PC-3 is more than 40 µM; in the assay with A549 it was 15.6 µM; in [1] (read-out: IC50), 16.6 µM; in assay [1] (read-out: pIC50 (converted)), 16.6 µM; with HeLa [2] it was 16.7 µM; in [3], 23.7 µM.

Take `COc1ccc2c(=O)cc(/C=C/c3ccc(OC(F)(F)F)cc3)oc2c1OC`: the figures for the Activity in the assay with HeLa [5], with HeLa [7] and in the assay on HeLa [12] were 15%, “Dose-dependent effect” and 60%, respectively. Further, the result in the assay on HeLa [6], in the assay with HeLa [8], in the assay with HeLa [9] and in the assay on HeLa [10] was Active. In addition, the result in the assay with HeLa [11] was inactive. For the same molecule, the IC50 with PC-3 was more than 40 µM; in the assay with A549 it was more than 40 µM; in [1] (read-out: IC50) it was 30.9 µM; in [1] (read-out: pIC50 (converted)), 30.9 µM; in the assay with HeLa [2] it was 4.9 µM; in assay [3], 12.4 µM.

Regarding `COc1cc(OC)c2c(=O)cc(/C=C/c3ccc(Br)cc3)oc2c1`, the IC50 is more than 40 µM in the assay with PC-3; more than 40 µM with A549; more than 40 µM in [1] (read-out: IC50); 60.3 µM in assay [1] (read-out: pIC50 (converted)); more than 40 µM in the assay on HeLa [2]; more than 40 µM in [3].

In the case of `COc1cc(OC)c2c(=O)cc(/C=C/c3ccc(F)cc3)oc2c1`, the IC50 was more than 40 µM in the assay with PC-3; 18.6 µM with A549; 19.9 µM in assay [1] (read-out: IC50); 20 µM in assay [1] (read-out: pIC50 (converted)); 14.2 µM in the assay with HeLa [2]; 29.2 µM in assay [3].

On to `COc1cc(OC)c2c(=O)cc(/C=C/c3ccc(OCC4CC4)cc3)oc2c1`, for which the IC50 in the assay with PC-3 is more than 40 µM; with A549, 20.9 µM; in assay [1] (read-out: IC50) it was 16.6 µM; in assay [1] (read-out: pIC50 (converted)) it was 16.6 µM; in the assay on HeLa [2], 10.9 µM; in assay [3], 22.1 µM.

As for `COc1cccc2oc(/C=C/c3ccc(OC(F)(F)F)cc3)cc(=O)c12`, the IC50 was more than 40 µM in the assay with PC-3; more than 40 µM with A549; 18.2 µM in [1] (read-out: IC50); 18.2 µM in assay [1] (read-out: pIC50 (converted)); 9.1 µM in the assay with HeLa [2]; 21 µM in assay [3].
